Changes are numbered by the printed parent chain. Calls of active or inactive are those of the source. The calls are words filed in the database; no cut-off is given here.
Tests used:
[1] = test system: Mycobacterium tuberculosis variant bovis BCG; experiment: Antibacterial activity against Mycobacterium bovis BCG Pasteur assessed as reduction in extracellular growth at 80 uM; assay type: functional, organism-based
[2] = molecular target: T1, Phosphotyrosine protein phosphatase ptpB (Mycobacterium bovis (strain BCG / Pasteur 1173P2)) (UniProt A0A0H3M0T0); experiment: Inhibition of Mycobacterium bovis BCG Pasteur ptpB infected in mouse J774A.1 cells assessed as reduction in intracellular bacterial burden at 5 uM after 72 hrs post infection in presence of isoniazid; assay type: cell-based; details: Mycobacterium tuberculosis variant bovis BCG
T1 sequence (whole entry): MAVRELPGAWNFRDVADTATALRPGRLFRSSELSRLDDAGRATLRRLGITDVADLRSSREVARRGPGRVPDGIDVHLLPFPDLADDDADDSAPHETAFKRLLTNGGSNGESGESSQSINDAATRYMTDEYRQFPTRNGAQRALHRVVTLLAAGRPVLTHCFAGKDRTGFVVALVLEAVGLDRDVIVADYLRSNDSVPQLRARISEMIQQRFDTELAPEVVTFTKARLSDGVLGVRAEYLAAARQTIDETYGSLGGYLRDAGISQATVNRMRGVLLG
Summary of the method: (§1)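 J774A.1 mouse macrophages in DMEM with 10% heat-inactivated FBS, seeded at 2 × 10^3/well overnight. Pretreated with inhibitor in DMSO or DMSO alone, then infected with BCG Pasteur at MOI 10:1 for 4 h and washed (time 0). Medium and inhibitor renewed at 24 h. Cells lysed in 0.05% Tween 80 at 72 h; CFU counted on 7H10 after 3 weeks. Triplicate, ≥3 experiments.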

[3] = molecular target: T2, Phosphotyrosine protein phosphatase (Mycobacterium tuberculosis) (UniProt A0A045ISB3); experiment: Inhibition of multi-drug resistant Mycobacterium tuberculosis Beijing-W_565 ptpB infected in human THP1 cells assessed as reduction in intracellular bacterial burden at 20 to 100 uM after 72 hrs post infection relative to DMSO-treated control; assay type: cell-based
T2 sequence (whole entry): T1 sequence (whole entry) with G105D
Summary of the method: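 PMA-differentiated THP1 cells (1 × 10^6/well) in RPMI with 10% FBS. Inhibitor (0, 20 or 80 μM in DMSO) added, then infected with thawed M. tuberculosis at MOI 1:1 for 3 h and washed 4 times. Medium and inhibitor renewed at 24 h. Cells lysed in 0.05% SDS at 72 h; CFU plated in duplicate and counted after 3 weeks. Triplicate.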

[4] = molecular target: T1, Phosphotyrosine protein phosphatase ptpB (Mycobacterium bovis (strain BCG / Pasteur 1173P2)); experiment: Inhibition of Mycobacterium bovis BCG Pasteur ptpB infected in mouse J774A.1 cells assessed as reduction in intracellular bacterial burden at 5 uM after 72 hrs post infection in presence of rifampicin; assay type: cell-based; details: Mycobacterium tuberculosis variant bovis BCG; summary of the method: as §1
[5] = molecular target: T1, Phosphotyrosine protein phosphatase ptpB (Mycobacterium bovis (strain BCG / Pasteur 1173P2)); experiment: Inhibition of Mycobacterium bovis BCG Pasteur ptpB infected in mouse J774A.1 cells assessed as reduction in intracellular bacterial burden up to 500 uM after 72 hrs post infection relative to treated-DMSO control; assay type: cell-based; details: Mycobacterium tuberculosis variant bovis BCG; summary of the method: as §1
[6] = test system: Mycobacterium tuberculosis variant bovis BCG; experiment: Antibacterial activity against Mycobacterium bovis BCG Pasteur infected in mouse J774A.1 cells assessed as reduction in bacterial burden at 0.3 ug/ml after 72 hrs post infection relative to control; assay type: functional; design: scale not given: the % may be the effect or the level left; summary of the method: as §1
[7] = molecular target: T1, Phosphotyrosine protein phosphatase ptpB (Mycobacterium bovis (strain BCG / Pasteur 1173P2)); experiment: Inhibition of Mycobacterium bovis BCG Pasteur ptpB infected in mouse J774A.1 cells assessed as reduction in intracellular bacterial burden at 80 uM after 72 hrs post infection; assay type: cell-based; details: Mycobacterium tuberculosis variant bovis BCG; summary of the method: as §1
[8] = molecular target: T1, Phosphotyrosine protein phosphatase ptpB (Mycobacterium bovis (strain BCG / Pasteur 1173P2)); experiment: Inhibition of Mycobacterium bovis BCG Pasteur ptpB infected in mouse J774A.1 cells assessed as reduction in intracellular bacterial burden at 10 to 120 uM after 24 hrs post infection; assay type: cell-based; details: Mycobacterium tuberculosis variant bovis BCG; summary of the method: as §1
[9] = molecular target: T1, Phosphotyrosine protein phosphatase ptpB (Mycobacterium bovis (strain BCG / Pasteur 1173P2)); experiment: Inhibition of Mycobacterium bovis BCG Pasteur ptpB infected in mouse J774A.1 cells assessed as reduction in intracellular bacterial burden at 10 to 120 uM after 72 hrs post infection relative to DMSO-treated control; assay type: cell-based; details: Mycobacterium tuberculosis variant bovis BCG; summary of the method: as §1
[10] = test system: Mycobacterium tuberculosis variant bovis BCG; experiment: Antibacterial activity against Mycobacterium bovis BCG Pasteur infected in mouse J774A.1 cells assessed as reduction in bacterial burden at 0.1 ug/ml after 72 hrs post infection relative to control; assay type: functional; design: scale not given: the % may be the effect or the level left; summary of the method: as §1
[11] = molecular target: T2, Phosphotyrosine protein phosphatase (Mycobacterium tuberculosis); experiment: Inhibition of multi-drug resistant Mycobacterium tuberculosis Beijing-W_565 ptpB infected in human THP1 cells assessed as reduction in intracellular bacterial burden at 20 to 80 uM after 72 hrs post infection relative to DMSO-treated control; assay type: cell-based
Summary of the method: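 THP1 cells (1 × 10^6/well) were PMA-treated overnight. Inhibitor (20 or 80 μM, in DMSO) was added in RPMI with 10% FBS before infection with thawed bacteria at MOI 1:1. Washed four times after 3 h; inhibitor re-added at 24 h. At 72 h, cells lysed in 0.05% SDS and CFU plated (duplicate 10-fold dilutions, 7H10, 3 weeks); triplicates.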

SMILES	inhibition [7]	inhibition [8]	inhibition [9] [%]	also measured
Cc1onc(C(=O)O)c1-c1cccc(-c2cc(Cl)c(O)c(Cl)c2)c1	–	–	–	Activity [1]: inactive; inhibition [2]: > 93%; inhibition [3]: < 74%; inhibition [4]: > 93%; inhibition [5]: < 84%
CO[C@H]1/C=C/O[C@@]2(C)Oc3c(C)c(O)c4c(O)c(c(/C=N/N5CCN(C)CC5)c(O)c4c3C2=O)NC(=O)/C(C)=C\C=C\[C@H](C)[C@H](O)[C@@H](C)[C@@H](O)[C@@H](C)[C@H](OC(C)=O)[C@@H]1C [RIFAMPIN]	–	–	–	Activity [6]: <25%
O=C(O)c1noc(-c2ccccc2)c1-c1cccc(-c2ccc(O)c(Cl)c2)c1	Active	Active	81 to 87	–
O=C(O)c1noc(-c2ccccc2)c1-c1cccc(-c2ccc(O)c(F)c2)c1	Active	Active	81 to 87	–
O=C(O)c1noc(-c2ccccc2)c1-c1cccc(-c2cc(Cl)c(O)c([N+](=O)[O-])c2)c1	Active	Active	81 to 87	–
O=C(O)c1noc(-c2ccccc2)c1-c1cccc(-c2cc(Cl)c(O)c(Cl)c2)c1	–	Active	81 to 87	–
NNC(=O)c1ccncc1 [ISONIAZID]	–	–	–	Activity [10]: <25%
O=C(O)c1noc(-c2ccccc2)c1-c1cccc(-c2ccc(O)cc2)c1	Active	Active	81 to 87	–
COC(=O)c1c(O)cccc1OC/C=C/c1cccc(-c2cc(C(=O)O)no2)c1 [ISOXAZOLECARBOXYLIC ACID]	–	–	–	inhibition [11]: Active

Reference: ChEMBL document CHEMBL4196176, “Structure-Based Design of MptpB Inhibitors That Reduce Multidrug-Resistant Mycobacterium tuberculosis Survival and Infection Burden in Vivo” (J Med Chem, 2018)
